We go through 167 variants from the RNAGym collection of RNA variant scans (doi:10.1126/science.aae0568).

The chains are these.
B1: tRNA (parent)
chain: GUUCCGUUGGCGUAAUGGUAACGCGUCUCCCUCCUAAGGAGAAGACUGCGGGUUCGAGUCCCGUACGGAACG

Fewer inactive variants are shown than the library holds. A value given as a limit tells only on which side of the number the result lay.

The variants in the series derive from B1. Briefly: yeast fitness relative to wild type (ratio to wild type); higher = fitter; tRNA-Arg(CCU), competitive growth, 37 C, YPD. The method, boiled down:
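Changes in genotype frequencies gave Darwinian fitness relative to wild type. Frequencies were read by 100-nucleotide paired-end sequencing of gene amplicons before and after pooled Saccharomyces cerevisiae strains, carrying tRNA-Arg(CCU) gene variants at the native locus, were competed in YPD at 37°C for 24 hours in six replicates. A genotype was kept only with ≥ 100 starting reads, and estimates < 0.5 were set to 0.5.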
Turning to U13C C60A A70G, the yeast fitness was found to be 0.588.

For the variant U13C A40G C62G, the yeast fitness was at most 0.5.

Take U13C A21G A42U A57U C62U: the yeast fitness is at most 0.5.

In the case of U13C G25C C30G, the yeast fitness was 0.611.

On to U13G U19G A57G C62U, for which the yeast fitness was at most 0.5.

Take U13G A45U A70C: the yeast fitness came out at 0.649.

On to U13C G38A A70U, for which the yeast fitness was found to be 0.525.

In the case of U13C C55A A69U, the yeast fitness is 0.624.

For the variant U13G C49A G52C, the yeast fitness was at most 0.5.

With U13C A14U C46U G48A C55U G68U, the yeast fitness is at most 0.5.

Turning to U13C U59G G68C, the yeast fitness is at most 0.5.

For the variant U13C A36C C55U G68C, the yeast fitness is at most 0.5.

As to U13C A37G G58A, the yeast fitness was determined as 0.647.

With U13C G18A G41A C62G A65U, the yeast fitness stood at 0.619.

Turning to U13C G50C C66U, the yeast fitness was at most 0.5.

U13C C66G: the yeast fitness came to 0.742.

For the variant U13C C66A, the yeast fitness was 0.556.

Take U13C A40U: the yeast fitness was determined as 1.03.

For U13C C55G C61G C66U, the yeast fitness is at most 0.5.

As for U13G A69C, the yeast fitness came to 0.951.

On to U13C G38A, for which the yeast fitness turned out to be 0.708.

In the case of U13G A36C, the yeast fitness was 0.52.

For the variant U13G A36G, the yeast fitness worked out at 0.913.

On to U13G C31A A57U, for which the yeast fitness was at most 0.5.

As to U13C C29U G56C, the yeast fitness is at most 0.5.

On to U13C C61G G67U, for which the yeast fitness turned out to be 0.6.

Consider U13C U26A C27U, for which the yeast fitness stood at 0.593.

U13C G48C: the yeast fitness amounted to 0.906.

For the variant U13C U19A G51C C55U U64G, the yeast fitness worked out at 0.633.

As for U13C A37U A42U C66A A69C, the yeast fitness is at most 0.5.

Turning to U13C C30G U35C, the yeast fitness was at most 0.5.

For the variant U13C A40U A57G, the yeast fitness came to 0.688.

Consider U13C A45G C61G, for which the yeast fitness was at most 0.5.

With U13C U16G C27G C49A C60A, the yeast fitness is at most 0.5.

For the variant U13C U16A G17C C34U, the yeast fitness was at most 0.5.

U13G A14C G39C G41A C60G C61U C62G A65U: the yeast fitness was at most 0.5.

On to U13G A37C A70G, for which the yeast fitness worked out at 0.539.

As to U13G G38C, the yeast fitness is 0.757.

As for U13C G44A, the yeast fitness amounted to 0.827.

U13C G44C: the yeast fitness came to 0.913.

Regarding U13C G58A A70C, the yeast fitness was determined as 0.817.

U13G C66U: the yeast fitness turned out to be 0.818.

With U13C A20G A37G G58A, the yeast fitness was at most 0.5.

Consider U13G C24U U28A A42G, for which the yeast fitness was at most 0.5.

Consider U13C C31U C34U A40G U47A, for which the yeast fitness is at most 0.5.

Consider U13C C34U, for which the yeast fitness was 0.668.

Turning to U13G G67C, the yeast fitness was determined as 0.777.

With U13G C62U, the yeast fitness is 0.92.

With U13G C62G, the yeast fitness was 0.726.

With U13C G44C G58A, the yeast fitness amounted to 0.927.

With U13G C22G C30U A36G A40U U54G, the yeast fitness is at most 0.5.

As for U13C C29A C33G U35C G51A, the yeast fitness was determined as 0.503.

Take U13G C33G: the yeast fitness is 0.51.

U13G C33U: the yeast fitness amounted to 0.671.

Regarding U13C G39A, the yeast fitness turned out to be 0.982.

Turning to U13G C46U U53A, the yeast fitness was at most 0.5.

In the case of U13G G48A A65U, the yeast fitness was 0.654.

With U13G G23C A43C, the yeast fitness was 0.584.

U13C U26G C27U C49U C66U: the yeast fitness was 0.801.

Consider U13C U26C A65C, for which the yeast fitness worked out at 0.661.

For the variant U13C A42G G56U, the yeast fitness is at most 0.5.

Turning to U13G A20C C55U A69U, the yeast fitness was 0.565.

As to U13C U32C, the yeast fitness is 0.88.

For the variant U13G U35C G38A A42U G58C A65U, the yeast fitness was at most 0.5.

For the variant U13C C29G A36U G41C A45C C49U U54C C61U, the yeast fitness is at most 0.5.

In the case of U13C A15U C46A A65C, the yeast fitness was at most 0.5.

In the case of U13C C22U, the yeast fitness worked out at 0.932.

U13G U28A C30A A69U: the yeast fitness came out at 0.554.

As for U13C C31G U47G U53G C61U G68A, the yeast fitness was 0.591.

For the variant U13C A45C G50U, the yeast fitness is at most 0.5.

U13C C34G C55A: the yeast fitness was at most 0.5.

For U13C A15U U16A U19A, the yeast fitness was at most 0.5.

Take U13C C49G U53C A57C: the yeast fitness was at most 0.5.

On to U13C A37U C62A, for which the yeast fitness was at most 0.5.

In the case of U13C C61G, the yeast fitness is 0.609.

Turning to U13C C34G G67A, the yeast fitness is at most 0.5.

As for U13C C31U C62A G63A, the yeast fitness was at most 0.5.

Regarding U13C A69C, the yeast fitness was 0.995.

As for U13G A14U U16A G17U G67C, the yeast fitness is at most 0.5.

Regarding U13C G23A C29G A45U C62U, the yeast fitness was at most 0.5.

In the case of U13C A20G U54C, the yeast fitness was at most 0.5.

Take U13C A20C G48C A57G: the yeast fitness is at most 0.5.

Turning to U13G C30A A65U A69C, the yeast fitness was at most 0.5.

As for U13C A15G A43U, the yeast fitness came to 0.752.

As for U13C A43U C60G, the yeast fitness came out at 0.546.

U13C A14U G41C G48C: the yeast fitness is at most 0.5.

With U13C C24G C61A, the yeast fitness was found to be 0.54.

As for U13G U35A A37G A43U A45C A65C, the yeast fitness was at most 0.5.

With U13C A36G C62U, the yeast fitness stood at 0.693.

On to U13G A42U G44A C49A, for which the yeast fitness worked out at 0.602.

Take U13C U47C A65G: the yeast fitness was 0.766.

Consider U13C C31A, for which the yeast fitness came to 0.901.

Turning to U13C C31U, the yeast fitness was 1.01.

Consider U13C C29A A37U C49A, for which the yeast fitness was at most 0.5.

In the case of U13G G25A, the yeast fitness worked out at 0.973.

As for U13C C62A, the yeast fitness worked out at 0.68.

As for U13C C62U, the yeast fitness turned out to be 1.01.

Take U13G A20U: the yeast fitness turned out to be 1.03.

Regarding U13G G44C, the yeast fitness was 0.774.

For the variant U13G C31U U35A A57C, the yeast fitness was 0.61.

For U13C A15C C46G, the yeast fitness was at most 0.5.

U13C C31G C33G: the yeast fitness was at most 0.5.

As to U13C C27G A37U C60A, the yeast fitness was determined as 0.727.

In the case of U13G U28C G38C, the yeast fitness was at most 0.5.

U13C G18A: the yeast fitness came out at 0.843.

In the case of U13C G48C A57G, the yeast fitness is at most 0.5.

Regarding U13C G48C A57C, the yeast fitness was at most 0.5.

As to U13C A43U A69C, the yeast fitness turned out to be 0.766.

As to U13G C49G G50C C60G C62A, the yeast fitness was at most 0.5.

On to U13C U16C U26A, for which the yeast fitness was determined as 0.637.

Regarding U13G U53C U64C, the yeast fitness was at most 0.5.

In the case of U13C U19C A36U A42G G52A C60A C62A, the yeast fitness is at most 0.5.

In the case of U13C A40G G63A G67A, the yeast fitness was at most 0.5.

With U13C G18A C66G, the yeast fitness amounted to 0.662.

Take U13G C22U C31A A70U: the yeast fitness was at most 0.5.

Consider U13C A20C A43G, for which the yeast fitness came out at 0.684.

As for U13C C29G A45U C62U, the yeast fitness is at most 0.5.

Consider U13G A70C, for which the yeast fitness amounted to 0.843.

Regarding U13G A70G, the yeast fitness came out at 0.831.

On to U13G A70U, for which the yeast fitness worked out at 1.11.

As to U13C U28C, the yeast fitness was 0.838.

Turning to U13G U19G, the yeast fitness was found to be 1.05.

For U13C G52A, the yeast fitness was found to be 0.735.

For U13C G18A A69C, the yeast fitness worked out at 0.719.

With U13G C29U G68C, the yeast fitness was at most 0.5.

Turning to U13C A15U C61U A65C, the yeast fitness was at most 0.5.

As for U13C U32G G39C G52C, the yeast fitness is at most 0.5.

Regarding U13C C34G C46U A57U C60G A65C, the yeast fitness is at most 0.5.

As to U13C C22U C27U A37C G67A, the yeast fitness is at most 0.5.

Turning to U13C C34G C62U, the yeast fitness was at most 0.5.

Take U13G C27A U28A C33U: the yeast fitness is at most 0.5.

As to U13G G68C, the yeast fitness is 0.584.

On to U13C A40C C66A, for which the yeast fitness is 0.567.

With U13C C22U G39C, the yeast fitness is 0.512.

U13C A45U G63C: the yeast fitness is at most 0.5.

Regarding U13G G58C C62U A70U, the yeast fitness was at most 0.5.

U13C C33G G56C: the yeast fitness was at most 0.5.

Consider U13C C22U G38C, for which the yeast fitness was at most 0.5.

Take U13C C27U A37C: the yeast fitness was at most 0.5.

As for U13G A20U C22U C24A A45G C55U, the yeast fitness was at most 0.5.

For the variant U13C A45G, the yeast fitness is 0.916.

Consider U13C C30A, for which the yeast fitness turned out to be 0.825.

Regarding U13C C30G, the yeast fitness amounted to 0.578.

In the case of A14C A15C, the yeast fitness was found to be 0.518.

Turning to U13G A21C C46U G50A U64A A69U, the yeast fitness was at most 0.5.

U13C C31U G56C: the yeast fitness is at most 0.5.

In the case of U13G C29U C33U G67A, the yeast fitness was at most 0.5.

Regarding U13C A45U A57G, the yeast fitness was at most 0.5.

As to U13C A65C, the yeast fitness was found to be 0.873.

U13C A65U: the yeast fitness was found to be 1.02.

As to U13C C33A A36C G63C C66G, the yeast fitness is at most 0.5.

U13G A20G U28A A70U: the yeast fitness was determined as 0.873.

With A14C A15C A21U A57G A65G, the yeast fitness was at most 0.5.

Turning to U13C A43U C49U, the yeast fitness worked out at 0.716.

Take U13C C22A C24A: the yeast fitness is at most 0.5.

Take U13G U47A G68A: the yeast fitness is 0.737.

On to U13G U19A C27U C29U, for which the yeast fitness is at most 0.5.

On to U13C A20U, for which the yeast fitness came to 1.12.

For U13C C24U U53A C66U, the yeast fitness is at most 0.5.

In the case of U13C G25A, the yeast fitness amounted to 0.902.

As for U13C G25C, the yeast fitness stood at 0.996.

As for U13C A15G C30A C62G, the yeast fitness was at most 0.5.

Consider U13C U16G G25C, for which the yeast fitness was at most 0.5.

U13C C22G C27A G51C A70U: the yeast fitness is at most 0.5.

On to U13G C24A A45G C55G, for which the yeast fitness was 0.622.

U13G C22U G44A: the yeast fitness came to 0.641.

As for U13C A14U G41C, the yeast fitness was 0.603.
